Results: paper PMC8897208 (Acta Pharmaceutica Sinica. B, 2021)

Assays:
BXPC-3 cells = test: ELISA for IL6, IL8 and TNF-α secretion; type: cell-based; conditions: BXPC-3, 30 ng/mL PMA, 10, 20, 40 μmol/L, 24 h
HDAC4 = HDAC4 (Homo sapiens, UniProt P56524); test: HDACs selectivity assay; type: biochemical
How it was run: (§1)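 Enzyme selectivity panel was run by an outside contract lab to its standard assay protocols. IC50 values came from dose–response fitting of the data points. Each experiment was done independently at least three times.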

HDAC7 = target: T1, HDAC7 (Homo sapiens, UniProt Q8WUI4); test: HDACs selectivity assay; type: biochemical
T1 sequence (Q8WUI4 1-952): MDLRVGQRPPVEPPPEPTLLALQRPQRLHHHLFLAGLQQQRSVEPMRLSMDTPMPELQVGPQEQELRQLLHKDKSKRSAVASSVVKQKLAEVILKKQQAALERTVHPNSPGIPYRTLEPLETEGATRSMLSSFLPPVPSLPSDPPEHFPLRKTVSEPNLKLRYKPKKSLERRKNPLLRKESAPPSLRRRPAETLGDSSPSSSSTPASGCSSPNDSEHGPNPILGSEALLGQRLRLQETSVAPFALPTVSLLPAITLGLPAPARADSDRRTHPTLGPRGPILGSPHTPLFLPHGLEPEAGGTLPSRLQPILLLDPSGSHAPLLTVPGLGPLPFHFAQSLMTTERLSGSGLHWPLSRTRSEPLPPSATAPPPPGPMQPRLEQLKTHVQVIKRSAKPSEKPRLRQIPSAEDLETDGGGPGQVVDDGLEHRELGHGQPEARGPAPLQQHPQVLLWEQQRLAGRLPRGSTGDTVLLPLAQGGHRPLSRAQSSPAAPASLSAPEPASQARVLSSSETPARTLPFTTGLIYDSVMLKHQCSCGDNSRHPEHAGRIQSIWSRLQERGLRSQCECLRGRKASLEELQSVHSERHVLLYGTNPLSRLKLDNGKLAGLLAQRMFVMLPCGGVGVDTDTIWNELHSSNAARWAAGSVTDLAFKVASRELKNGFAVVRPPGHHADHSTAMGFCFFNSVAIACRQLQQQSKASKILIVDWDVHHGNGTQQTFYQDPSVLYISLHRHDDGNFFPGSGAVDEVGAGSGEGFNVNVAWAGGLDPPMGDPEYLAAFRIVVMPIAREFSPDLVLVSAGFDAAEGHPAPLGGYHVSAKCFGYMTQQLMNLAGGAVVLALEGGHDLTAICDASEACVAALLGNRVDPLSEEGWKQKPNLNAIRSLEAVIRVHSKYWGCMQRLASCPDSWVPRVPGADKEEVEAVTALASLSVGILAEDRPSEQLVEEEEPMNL
How it was run: as §1

HDAC9 = HDAC9 (Homo sapiens, UniProt Q9UKV0); test: HDACs selectivity assay; type: biochemical
How it was run: as §1

SIRT6 [1] = target: T2, SIRT6 (Homo sapiens, UniProt Q8N6T7); test: FDL assay of SIRT6 deacetylation on H3K9Ac peptide; type: biochemical
How it was run: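 Recombinant SIRT6 was expressed in E. coli BL21 in LB with 100 μg/mL ampicillin at 37 °C. Expression was induced with 0.5 mmol/L IPTG at OD600 0.8, then grown 18 h at 16 °C and purified by an earlier method.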

SIRT2 = target: T3, SIRT2 (Homo sapiens, UniProt Q8IXJ6); test: HDACs selectivity assay; type: biochemical
T3 sequence (Q8IXJ6 1-389): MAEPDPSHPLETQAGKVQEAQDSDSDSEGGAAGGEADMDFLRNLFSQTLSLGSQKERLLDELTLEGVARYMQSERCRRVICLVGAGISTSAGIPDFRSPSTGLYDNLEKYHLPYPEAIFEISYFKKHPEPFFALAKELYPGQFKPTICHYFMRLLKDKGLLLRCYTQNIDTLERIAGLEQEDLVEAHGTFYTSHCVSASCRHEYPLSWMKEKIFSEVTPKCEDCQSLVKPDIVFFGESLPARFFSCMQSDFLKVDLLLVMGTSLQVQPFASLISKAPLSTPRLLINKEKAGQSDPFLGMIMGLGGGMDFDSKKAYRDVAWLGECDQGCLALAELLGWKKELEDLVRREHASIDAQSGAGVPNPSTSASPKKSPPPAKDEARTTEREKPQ

HDAC5 = HDAC5 (Homo sapiens, UniProt Q9UQL6); test: HDACs selectivity assay; type: biochemical
How it was run: as §1

SIRT6 [2] = target: T2, SIRT6; test: HPLC assay of SIRT6 deacetylation on H3K9Ac; type: biochemical; conditions: 50 μmol/L JYQ-42, H3K9Ac peptide
MiaPaCa-2 cells = test: Proliferation assay; type: cell-based; conditions: MiaPaCa-2, up to 20 μmol/L, 48 h, CCK-8
SIRT6 [3] = target: T2, SIRT6; test: Competition assay between SIRT6 substrates and JYQ-42; type: biochemical; conditions: FDL competition assay
HDAC3 = HDAC3 (Homo sapiens, UniProt O15379); test: HDACs selectivity assay; type: biochemical
How it was run: as §1

SIRT6 [4] = target: T2, SIRT6; test: Enzymatic kinetic assays by HPLC; type: biochemical; conditions: for kcat (Ac-RHKK-Ac-AMC): varied Ac-RHKK-Ac-AMC, HPLC

T2 sequence (Q8N6T7 whole entry): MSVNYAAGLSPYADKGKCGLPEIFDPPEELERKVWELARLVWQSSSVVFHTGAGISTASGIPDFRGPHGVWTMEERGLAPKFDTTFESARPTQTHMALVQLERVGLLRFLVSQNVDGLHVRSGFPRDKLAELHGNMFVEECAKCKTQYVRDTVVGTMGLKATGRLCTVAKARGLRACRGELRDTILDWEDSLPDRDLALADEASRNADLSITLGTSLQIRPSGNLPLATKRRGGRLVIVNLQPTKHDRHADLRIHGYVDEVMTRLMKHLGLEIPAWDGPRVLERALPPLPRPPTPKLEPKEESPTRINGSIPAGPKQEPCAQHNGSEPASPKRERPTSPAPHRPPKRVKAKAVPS
HDAC4, sequence (P56524 whole entry): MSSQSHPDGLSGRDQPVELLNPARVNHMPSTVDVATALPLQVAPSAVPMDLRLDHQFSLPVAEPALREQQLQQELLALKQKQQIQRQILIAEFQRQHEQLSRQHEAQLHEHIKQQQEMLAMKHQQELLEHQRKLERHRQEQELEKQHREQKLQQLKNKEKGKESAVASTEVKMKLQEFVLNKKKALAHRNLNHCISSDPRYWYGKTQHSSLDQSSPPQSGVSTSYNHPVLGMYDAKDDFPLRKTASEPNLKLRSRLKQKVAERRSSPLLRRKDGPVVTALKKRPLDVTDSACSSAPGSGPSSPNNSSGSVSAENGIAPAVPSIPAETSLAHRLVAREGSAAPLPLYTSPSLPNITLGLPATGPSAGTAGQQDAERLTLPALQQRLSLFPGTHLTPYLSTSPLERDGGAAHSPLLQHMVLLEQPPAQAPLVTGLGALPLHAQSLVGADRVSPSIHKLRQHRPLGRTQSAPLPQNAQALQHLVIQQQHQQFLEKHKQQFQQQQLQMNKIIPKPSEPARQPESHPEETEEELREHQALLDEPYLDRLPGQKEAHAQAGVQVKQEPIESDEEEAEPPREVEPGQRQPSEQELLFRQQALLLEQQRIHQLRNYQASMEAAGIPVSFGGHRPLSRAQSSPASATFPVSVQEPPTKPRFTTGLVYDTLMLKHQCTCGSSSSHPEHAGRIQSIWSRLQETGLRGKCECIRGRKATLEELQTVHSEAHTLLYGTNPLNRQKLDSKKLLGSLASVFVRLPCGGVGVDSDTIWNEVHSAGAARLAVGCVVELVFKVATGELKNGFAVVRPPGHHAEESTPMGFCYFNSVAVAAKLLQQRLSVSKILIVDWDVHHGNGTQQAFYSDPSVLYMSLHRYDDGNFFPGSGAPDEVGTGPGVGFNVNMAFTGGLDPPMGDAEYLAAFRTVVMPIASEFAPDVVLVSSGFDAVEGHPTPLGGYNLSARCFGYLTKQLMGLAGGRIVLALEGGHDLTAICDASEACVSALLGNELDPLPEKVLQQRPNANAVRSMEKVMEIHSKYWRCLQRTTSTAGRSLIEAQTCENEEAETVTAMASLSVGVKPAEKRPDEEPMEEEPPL
HDAC9, sequence (Q9UKV0 whole entry): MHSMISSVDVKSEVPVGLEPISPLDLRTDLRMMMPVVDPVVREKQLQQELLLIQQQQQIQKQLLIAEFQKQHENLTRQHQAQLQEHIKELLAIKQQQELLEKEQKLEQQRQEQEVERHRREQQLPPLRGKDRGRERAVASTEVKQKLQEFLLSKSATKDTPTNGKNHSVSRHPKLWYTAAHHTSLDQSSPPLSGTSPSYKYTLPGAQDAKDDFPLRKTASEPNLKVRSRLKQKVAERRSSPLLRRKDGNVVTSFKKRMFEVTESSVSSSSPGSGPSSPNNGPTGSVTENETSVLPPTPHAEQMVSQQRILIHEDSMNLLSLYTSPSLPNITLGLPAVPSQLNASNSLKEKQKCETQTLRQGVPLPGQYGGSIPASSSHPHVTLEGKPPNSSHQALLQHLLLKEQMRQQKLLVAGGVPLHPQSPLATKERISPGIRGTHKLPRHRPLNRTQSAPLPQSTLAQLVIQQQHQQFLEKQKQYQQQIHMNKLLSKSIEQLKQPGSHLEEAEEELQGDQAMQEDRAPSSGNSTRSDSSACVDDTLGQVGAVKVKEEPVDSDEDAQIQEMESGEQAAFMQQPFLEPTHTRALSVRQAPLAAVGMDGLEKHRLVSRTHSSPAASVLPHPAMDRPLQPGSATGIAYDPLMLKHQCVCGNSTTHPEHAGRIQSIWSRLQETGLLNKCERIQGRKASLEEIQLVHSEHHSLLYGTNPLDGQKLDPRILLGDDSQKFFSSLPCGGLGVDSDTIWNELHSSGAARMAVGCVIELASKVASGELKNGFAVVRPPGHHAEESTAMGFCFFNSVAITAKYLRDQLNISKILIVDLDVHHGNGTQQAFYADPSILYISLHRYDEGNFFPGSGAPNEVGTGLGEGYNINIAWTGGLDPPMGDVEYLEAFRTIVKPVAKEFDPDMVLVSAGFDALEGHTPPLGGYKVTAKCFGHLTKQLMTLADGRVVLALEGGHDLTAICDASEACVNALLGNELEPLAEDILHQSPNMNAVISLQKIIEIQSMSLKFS
HDAC3, sequence (O15379 whole entry): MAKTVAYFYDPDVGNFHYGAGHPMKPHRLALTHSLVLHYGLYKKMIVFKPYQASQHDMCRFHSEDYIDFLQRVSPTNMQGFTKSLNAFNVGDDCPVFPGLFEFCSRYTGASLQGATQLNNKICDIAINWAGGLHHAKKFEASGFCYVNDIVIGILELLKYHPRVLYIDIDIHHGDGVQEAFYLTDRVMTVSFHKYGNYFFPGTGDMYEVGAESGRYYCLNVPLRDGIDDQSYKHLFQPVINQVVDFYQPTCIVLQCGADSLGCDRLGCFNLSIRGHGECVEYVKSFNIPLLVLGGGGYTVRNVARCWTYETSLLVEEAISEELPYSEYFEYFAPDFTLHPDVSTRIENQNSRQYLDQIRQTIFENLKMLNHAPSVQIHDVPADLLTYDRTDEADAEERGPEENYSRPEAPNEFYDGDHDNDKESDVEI
HDAC3, sequence (Q9Y618 395-489 partner limits assumed): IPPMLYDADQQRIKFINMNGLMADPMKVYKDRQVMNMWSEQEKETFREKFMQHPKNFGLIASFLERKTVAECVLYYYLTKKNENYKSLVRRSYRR
HDAC5, sequence (Q9UQL6 whole entry): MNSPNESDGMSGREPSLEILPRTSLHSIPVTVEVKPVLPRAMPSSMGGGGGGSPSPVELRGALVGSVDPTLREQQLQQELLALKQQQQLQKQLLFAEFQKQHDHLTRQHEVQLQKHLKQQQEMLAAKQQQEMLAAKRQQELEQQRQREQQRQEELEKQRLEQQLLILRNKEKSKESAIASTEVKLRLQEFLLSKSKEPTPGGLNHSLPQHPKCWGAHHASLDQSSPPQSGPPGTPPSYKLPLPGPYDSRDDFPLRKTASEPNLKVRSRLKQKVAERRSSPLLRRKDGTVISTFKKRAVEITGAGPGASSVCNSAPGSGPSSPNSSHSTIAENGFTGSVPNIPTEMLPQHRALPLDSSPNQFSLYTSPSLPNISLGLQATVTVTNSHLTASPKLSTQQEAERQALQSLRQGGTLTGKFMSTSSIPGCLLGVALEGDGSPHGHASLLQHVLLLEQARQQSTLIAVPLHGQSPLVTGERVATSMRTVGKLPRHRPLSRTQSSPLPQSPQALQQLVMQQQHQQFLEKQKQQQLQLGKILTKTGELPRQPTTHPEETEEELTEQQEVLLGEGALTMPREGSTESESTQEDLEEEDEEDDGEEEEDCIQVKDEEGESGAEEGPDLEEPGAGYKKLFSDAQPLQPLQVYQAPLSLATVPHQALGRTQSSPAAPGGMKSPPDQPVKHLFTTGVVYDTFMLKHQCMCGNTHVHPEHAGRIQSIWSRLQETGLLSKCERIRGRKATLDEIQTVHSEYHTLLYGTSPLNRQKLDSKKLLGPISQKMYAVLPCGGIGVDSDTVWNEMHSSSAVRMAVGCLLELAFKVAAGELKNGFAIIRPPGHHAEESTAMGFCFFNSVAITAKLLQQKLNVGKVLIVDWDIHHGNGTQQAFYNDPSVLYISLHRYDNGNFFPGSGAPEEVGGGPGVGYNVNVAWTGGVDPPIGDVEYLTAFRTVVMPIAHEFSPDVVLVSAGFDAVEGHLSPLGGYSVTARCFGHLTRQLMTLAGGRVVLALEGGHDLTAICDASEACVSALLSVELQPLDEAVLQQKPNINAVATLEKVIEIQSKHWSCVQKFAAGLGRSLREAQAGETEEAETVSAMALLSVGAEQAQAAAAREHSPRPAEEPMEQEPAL

Nc1nonc1-n1cc(C(=O)N/N=C/c2cc(Cl)cc(C(F)(F)F)c2)nn1 [JYQ-42]
secretion levels of IL6, IL8 and TNF-α (BXPC-3 cells): blocked the secretion levels | IC50 (HDAC4): > 100 µM | IC50 (HDAC7): > 100 µM | IC50 (HDAC9): > 100 µM | inhibition ratio at 50 μmol/L on H3K9Ac (SIRT6 [1]): 90.7% | IC50 (SIRT2): 87.2 ± 1.1 µM | inhibition ratio at 50 μmol/L (SIRT2) (SIRT2; 50 μmol/L): 38.6% | SIRT2 IC50 relative to that of SIRT6 (SIRT2; IC50 SIRT2 / IC50 SIRT6): approximately 37 fold | Effect (SIRT2; SIRT2): Inhibition | IC50 (HDAC5): > 100 µM | amount of H3K9-free lysine peptides by HPLC (SIRT6 [2]): decreased prominently | cell growth (MiaPaCa-2 cells): no significant impact on cell growth | effect of increasing NAD^+ or Ac-RHKK-Ac-AMC on the inhibition (SIRT6 [3]): did not interfere with the inhibition | IC50 (HDAC3): > 100 µM | inhibition mode (SIRT6 [4]; Lineweaver–Burk analysis towards NAD^+ and Ac-RHKK-Ac-AMC): non-competitive inhibitor | kcat (Ac-RHKK-Ac-AMC) (SIRT6 [4]; SIRT6 with 1 μmol/L JYQ-42): 33.65 × 10^−4 S^−1 | kcat (Ac-RHKK-Ac-AMC) (SIRT6 [4]; SIRT6 with 3 μmol/L JYQ-42): 22.12 × 10^−4 S^−1 | kcat (Ac-RHKK-Ac-AMC) (SIRT6 [4]; SIRT6 with 10 μmol/L JYQ-42): 13.86 × 10^−4 S^−1
